Only some compounds are listed: those with a hit (about 1.1% of all), similar ones and a draw of the others.
FAS TE block = inhibitors of human fatty acid synthase thioesterase domain; P49327; recombinant FAS-TE, OMFH fluorogenic substrate, fluorescence endpoint; inhibition, % at 15 µM; 0.67% of 360,000 active; AID 602261;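 active means compounds whose normalised, plate-corrected inhibition of enzyme fluorescence in the single-dose primary screen is 50% or more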;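 further: 0% = DMSO with enzyme and 100% = substrate without enzyme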
Arr AP2 block = blocks beta-arrestin peptide binding to AP2 adaptin; FITC-arrestin peptide / GST-AP2 beads, flow cytometry; AP2 beta2 appendage carries R879A mutation; 0.31% of 340,000 active; inhibition, % at 10 µM;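 active means inhibition above a set limit, near 3 SD of compounds lacking own fluorescence, cut at about 54% in these data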;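 further: plate controls were DMSO wells for no effect and 5 µM unlabelled arrestin peptide for full effect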
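System: GST-AP2 R879A bound to glutathione beads, E. coli-expressed. Also added: 50 nM FITC-arrestin peptide. Schedule: compound with beads 12 min RT, then probe 1 h RT. Signal: bead flow cytometry, FITC channel. Read-out basis: percent response.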
JMJD2C inh = blocks human GASC-1 demethylase activity; inhibition, % at 2.35 µM; GST-JMJD2C(1-420) H3K9me3 demethylation, DELFIA europium; 0.069% of 330,000 active; Q9H3R0;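 active means more than half of a compound's replicate wells show inhibition beyond 50%, single wells judged on their own value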;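 further: signal counts dimethyl H3K9 product captured on neutravidin plate; 0% = median of DMSO wells and 100% = 0.3 times that DMSO median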
Target sequence (Q9H3R0 1-420 limits assumed): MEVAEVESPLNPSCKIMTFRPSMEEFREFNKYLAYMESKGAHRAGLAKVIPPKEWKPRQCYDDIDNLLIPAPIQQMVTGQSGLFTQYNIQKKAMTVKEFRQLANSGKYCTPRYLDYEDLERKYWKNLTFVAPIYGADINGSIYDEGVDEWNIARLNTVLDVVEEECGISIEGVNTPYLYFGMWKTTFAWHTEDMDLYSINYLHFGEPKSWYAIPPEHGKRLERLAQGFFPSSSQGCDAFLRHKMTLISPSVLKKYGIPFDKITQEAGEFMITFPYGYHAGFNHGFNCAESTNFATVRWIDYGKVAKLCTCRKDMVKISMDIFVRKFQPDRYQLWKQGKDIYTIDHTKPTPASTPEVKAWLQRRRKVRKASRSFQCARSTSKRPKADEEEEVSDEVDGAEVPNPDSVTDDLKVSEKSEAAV
SENP1 inh = blocks the human SENP1 SUMO protease catalytic domain; Q9P0U3; recombinant SENP1 catalytic domain, CyPet-SUMO1-YPet FRET cleavage; inhibition, % at 10 µM; 0.21% of 360,000 active;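 active means inhibition at least 30% at 10 µM, raw YFP signal under a set limit, fluorescence ratio 0.5 to 1.5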;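 further: 0% = enzyme with DMSO and 100% = no enzyme wells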
Target sequence (Q9P0U3 419-644 limits assumed): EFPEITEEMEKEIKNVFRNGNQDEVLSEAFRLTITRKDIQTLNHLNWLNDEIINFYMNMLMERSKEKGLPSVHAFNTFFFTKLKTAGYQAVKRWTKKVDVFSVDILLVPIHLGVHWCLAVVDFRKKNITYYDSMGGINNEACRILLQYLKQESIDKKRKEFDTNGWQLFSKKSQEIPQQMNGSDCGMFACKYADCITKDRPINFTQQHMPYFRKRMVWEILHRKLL
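Material – human SENP1 catalytic domain · Input – SENP1 enzyme, 20 pM final · Compound dosing – single concentration of 10 µM compound, 0.5% DMSO final · Timing – enzyme reaction for 50 min at room temperature, dark · Measured by – FRET fluorescence in CFP and YFP emission channels · Control set – no-enzyme wells low, DMSO-plus-enzyme wells high control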
FAS-TE inh conf = confirmation of human fatty acid synthase thioesterase inhibitors; shares compounds with FAS TE block; recombinant FAS-TE, OMFH fluorogenic substrate, fluorescence; inhibition, % at 15 µM; 45% of 2,300 active; AID 624325;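 active means compounds inhibiting the enzyme by at least 50% at 15 µM in any one of the replicates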;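 further: 0% = enzyme with DMSO only and 100% = wells lacking enzyme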
Numbers without * were called inactive; . = no result given.

SMILES | FAS TE block | Arr AP2 block | JMJD2C inh | SENP1 inh | FAS-TE inh conf
COc1ccccc1Cn1c(=S)[nH]c2cc(C(=O)NC(C)C)ccc2c1=O | -7 | -17 | 1 | 1 | .
O=C(NC(=S)Nc1ccc2c(c1)OCCO2)c1cccc2ccccc12 | 56* | -2 | 8 | 1 | 24
O=C(NN1C(=O)c2ccccc2NC1c1ccc([N+](=O)[O-])o1)c1ccccc1 (stereo not given) | 52* | 27 | 7 | -18 | 40
O=C(Cn1nnc(-c2ccccc2F)n1)Nc1cccc2ncccc12 | -8 | 10 | 2 | -3 | .
COc1ccc(C(=O)O)cc1NC(=S)NC(=O)c1ccc(-c2ccc(Cl)cc2)o1 | 58* | -9 | -25 | -2 | 66*
CCOc1ccccc1CN1CCN(Cc2ccc3cc(F)ccc3n2)CC1CCO (stereo not given) | -2 | 7 | -8 | -6 | .
Cc1ccc2c(CC(=O)N3CCN(c4ccccc4)CC3)coc2c1 | 12 | 11 | -1 | -3 | .
O=C(COC(=O)CC1CC2CCC1C2)Nc1cc([N+](=O)[O-])ccc1F (stereo not given) | 80* | 20 | -17 | 3 | 87*
COc1cc(CN(CCc2c(C)[nH]c3ccc(C)cc23)C(=S)NC(C)(C)C)cc(OC)c1OC | 20 | 16 | 9 | 2 | .
COc1ccc(-c2cc(C(=O)Nc3nc4c(C)cccc4s3)c3ccccc3n2)cc1OC | 68* | 6 | -10 | -7 | 13
Cc1c([N+](=O)[O-])cnc(Sc2ccccc2)c1[N+](=O)[O-] | 60* | -5 | 3 | 3 | 9
CCOC(=O)C(NC(=O)c1cccc(Cl)c1)(OCc1ccc(F)cc1)C(F)(F)F (stereo not given) | 22 | 7 | 0 | -2 | .
CC(CCc1ccco1)NC(=O)c1cccc2c1C(=O)N(C1CCCCC1)C2 (stereo not given) | 63* | 19 | -13 | 0 | 9
COc1ccc(F)cc1-c1cc(C(=O)NCc2ccc(C(F)(F)F)cc2)[nH]n1 | 53* | . | . | -3 | 13
Cc1c(Cl)c([N+](=O)[O-])nn1CCCC(=O)Nc1cc(Oc2ccccc2)cc([N+](=O)[O-])c1 | 53* | -5 | -2 | 1 | 10
O=S(=O)(NC1CCCCCCC1)c1ccccc1F | -1 | 5 | -8 | 0 | .
Cc1ccc(C(=O)c2cc([N+](=O)[O-])ccc2N2CCOCC2)cc1 | 25 | 10 | . | -4 | .
NS(=O)(=O)c1ccc(CNC(=O)CSc2ccccc2)cc1 | -1 | 40 | 3 | 1 | .
COc1cccc(-n2c(CN3CCN(c4ccccn4)CC3)nc3ccc([N+](=O)[O-])cc3c2=O)c1 | 81* | -5 | 0 | 1 | 81*
O=C(N/N=C/c1ccco1)c1cccc(N2Cc3ccccc3C2)c1 | 2 | 3 | 7 | 4 | .
Cc1ccc2nc3c(c(N)c2c1)CCN3c1ccccc1 | 6 | -1 | 14 | 13 | .
CCOc1ccc(N2CC(C(=O)Nc3ccccn3)CC2=O)cc1 (stereo not given) | -3 | -6 | 6 | -1 | .
Cc1ccccc1NC(=O)/C(=C/c1ccco1)c1ccccc1 | 9 | -4 | -8 | -10 | .
CCOc1ccc(S(=O)(=O)N(C(=O)c2ccco2)c2cc3sc(=O)oc3c3ccccc23)cc1 | 51* | -9 | 12 | 5 | 32
CCN(CC)S(=O)(=O)c1cccc(C(=O)N/N=C/c2cccc(O)c2O)c1 | 4 | 49 | 9 | 29 | .
SMILES | FAS TE block | Arr AP2 block | JMJD2C inh | SENP1 inh | FAS-TE inh conf
O=C(c1ccc(Cl)cc1)[C@@H]1[C@@H]2C(=O)N(c3cccc4ccccc34)C(=O)[C@@H]2C2c3ccccc3C=NN21 (stereo not given in full) | 85* | 1 | -10 | 15 | 40
N#C/C(=C/c1ccc2c(c1)OCO2)C(=O)NCCc1c[nH]c2ccccc12 | 52* | 5 | -11 | -2 | 34
COc1ccc(CC(=O)N(CCC2=CCCCC2)c2c(N)n(Cc3ccccc3)c(=O)[nH]c2=O)cc1 | -3 | . | . | -8 | .
O=C(/C=C/c1cccc([N+](=O)[O-])c1)NCCSCc1ccc(Cl)cc1 | 54* | 3 | -2 | 0 | 51*
O=C(CNc1ccccc1)N/N=C/c1cc([N+](=O)[O-])ccc1N1CCCC1 | 52* | 7 | -1 | -39 | 29
O=C1N2CCCCC1(c1ccccc1)CCCC2 | -5 | . | . | 0 | .
Cc1nn(Cc2ccc([N+](=O)[O-])cc2)c(=O)n1N(C)c1ncc(C(F)(F)F)cc1Cl | 79* | -2 | . | -103 | 65*
CCOCCCn1c(=NC(C)=O)c(C#N)cc2c(=O)n3ccccc3nc21 | 6 | 11 | -18 | -34 | .
Cc1ccc(S(=O)(=O)N2CCN(Cc3ccccc3)CC2)c(C)c1N(C)S(=O)(=O)c1ccccc1 | 52* | -2 | 1 | 1 | 13
Cn1c(N)c(C(=O)COC(=O)COc2ccccc2C#N)c(=O)n(C)c1=O | -2 | 9 | 2 | -3 | .
Cc1cc(C(C)(C)C)cc(C)c1COC(=O)CN1C(=O)NC2(CCCC2)C1=O | 52* | 6 | -3 | -1 | 56*
O=C(N/N=C/c1ccc(Br)s1)c1ccccn1 | -6 | 0 | -3 | -2 | .
CC(C)(C)c1ccc(C(=O)NCCC(=O)Nc2cc(Cl)ccc2N2CCOCC2)cc1 | 67* | 9 | -2 | 0 | 67*
CCN(c1ccccc1)S(=O)(=O)c1cccc(C(=O)OCc2nc3sc(C)c(C)c3c(=O)[nH]2)c1 | 52* | -6 | -9 | 4 | -1
CCOc1cc(/C=C2/SC(=S)N(CC(=O)O)C2=O)ccc1OC(=O)c1cccs1 | -1 | 11 | 0 | 2 | .
CCN(CC)CCN(C(=O)c1ccc(S(=O)(=O)N2CCCCC2)cc1)c1nc2cc3c(cc2s1)OCO3 | 53* | 11 | 3 | 2 | 9
Cc1cccc(CCNC(=O)c2cccc(N3CCCC3=O)c2)c1 | -5 | -4 | -15 | 2 | .
Cc1ccc(Cc2nnc(SCC(=O)Nc3ccccc3)[nH]c2=O)cc1 | -4 | 31 | -4 | 0 | .
COc1cc2nc(CSc3nc(-c4ccc(F)cc4)cs3)[nH]c(=O)c2cc1OC | -3 | 4 | -5 | -9 | .
Cc1nonc1C(=O)N/N=C/c1cc2c(cc1Br)OCO2 | -2 | 5 | -1 | 1 | .
O=C(NCCOc1ccccc1)c1cccc2c1C(=O)c1ccc(Cl)cc1S2(=O)=O | 49 | 6 | 8 | 2 | .
CCc1ccc2[nH]c(=O)c(CN(CCN(C)C)C(=S)NCc3ccco3)cc2c1 | -2 | 38 | -5 | -7 | .

Screens (PubChem BioAssay)
